The species entered for assay [1] is Rattus norvegicus. The assay is described as follows: Downregulation of Foxp1 gene expression in rat aorta pretreated with compound at 500 nM followed by AngII addition measured by ChIP assay. It counts as functional, tissue-based.
The species entered for assay [2] is Rattus norvegicus. Description: Downregulation of Fgf2 gene expression in rat aorta pretreated with compound at 500 nM followed by AngII addition measured by ChIP assay. The format is functional, tissue-based.
The species named for assay [3] is Rattus norvegicus. The assay is described as follows: Downregulation of fst gene expression in rat aorta pretreated with compound at 500 nM followed by AngII addition measured by ChIP assay. It counts as functional, tissue-based.
The species entered for assay [4] is Rattus norvegicus. The assay is described as follows: Downregulation of Tgif1 gene expression in rat aorta pretreated with compound at 500 nM followed by AngII addition measured by ChIP assay. It counts as functional, tissue-based.
The species entered for assay [5] is Rattus norvegicus. Description: Downregulation of Spry2 gene expression in rat aorta pretreated with compound at 500 nM followed by AngII addition measured by ChIP assay. It counts as functional, tissue-based.
The species named for assay [6] is Rattus norvegicus. Description: Downregulation of ESM1 gene expression in rat aorta pretreated with compound at 500 nM followed by AngII addition measured by ChIP assay. The format is functional, tissue-based.
In assay [7] the test system is VSMC. The assay is described as follows: Downregulation of Foxp1 gene expression in human VSMC cells pretreated with compound at 250 to 500 nM followed by AngII addition measured by RT-qPCR analysis. It counts as functional, cell-based. The following applies: dose 250-500 nM. (In qPCR the cycle at which signal appears reflects the starting amount.)
For assay [8], the system named is VSMC. Description: Downregulation of Flt gene expression in human VSMC cells pretreated with compound at 250 to 500 nM followed by AngII addition measured by RT-qPCR analysis. It counts as functional, cell-based. To be noted: dose 250-500 nM.
In assay [9] the test system is VSMC. Description: Downregulation of Egr2 gene expression in human VSMC cells pretreated with compound at 250 to 500 nM followed by AngII addition measured by RT-qPCR analysis. It counts as functional, cell-based. The following applies: dose 250-500 nM.
The subject of assay [10] is VSMC. The assay is described as follows: Downregulation of Fgf2 gene expression in human VSMC cells pretreated with compound at 250 to 500 nM followed by AngII addition measured by RT-qPCR analysis. It counts as functional, cell-based. To be noted: dose 250-500 nM.
Assay [11] deals with VSMC. The assay is described as follows: Downregulation of Fst gene expression in human VSMC cells pretreated with compound at 250 to 500 nM followed by AngII addition measured by RT-qPCR analysis. It counts as functional, cell-based. The following applies: dose 250-500 nM.
The subject of assay [12] is VSMC. The assay is described as follows: Downregulation of Tgif1 gene expression in human VSMC cells pretreated with compound at 250 to 500 nM followed by AngII addition measured by RT-qPCR analysis. It counts as functional, cell-based. To be noted: dose 250-500 nM.
In assay [13] the test system is VSMC. The assay is described as follows: Downregulation of Spry2 gene expression in human VSMC cells pretreated with compound at 250 to 500 nM followed by AngII addition measured by RT-qPCR analysis. The format is functional, cell-based. The following applies: dose 250-500 nM.
For assay [14], the system named is VSMC. The assay is described as follows: Downregulation of ESM1 gene expression in human VSMC cells pretreated with compound at 250 to 500 nM followed by AngII addition measured by RT-qPCR analysis. The format is functional, cell-based. The following applies: dose 250-500 nM.
Assay [15] in a line: Binding affinity of BRD2 (unknown origin) assessed as dissociation constant. Further details: species or system Homo sapiens.
The test system of assay [16] is Mus musculus. Description: Antihypersensitivity in 1 ug/kg/min AngII infused C57BL/6 mouse assessed as reduction in systolic blood pressure at 50 mg/kg, ip for 4 weeks. The format is functional, organism-based. An outline of the steps:
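Male C57BL/6 mice infused with AngII via subcutaneous osmotic minipump (1.0 μg kg−1 min−1, 28 days); 50 mg kg−1 ip once daily starting 2 days post-implantation, vehicle DMSO. Systolic pressure by tail cuff during week 4. n = 7–8 mice/group, mean + SEM, one-way ANOVA with Tukey.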

Assay [17] has as its system Mus musculus. The assay is described as follows: Antihypersensitivity in 1 ug/kg/min AngII infused C57BL/6 mouse assessed as reduction in medial hypertrophy at 50 mg/kg, ip for 4 weeks by F4/80 staining analysis. The format is functional, organism-based. Put shortly:
(§1)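 Male C57BL/6 mice with subcutaneous osmotic minipumps delivering AngII (1.0 μg kg−1 min−1, 28 days); from 2 days post-implantation, 50 mg kg−1 ip once daily (vehicle DMSO). Aortas formalin-fixed, paraffin 5 µm sections. H&E sections quantified for wall thickness; F4/80 IHC (DAB) quantified as reciprocal brown intensity excluding adventitia. Mean + SEM, one-way ANOVA with Tukey.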

Assay [18] concerns Mus musculus. Description: Antihypersensitivity in 1 ug/kg/min AngII infused C57BL/6 mouse assessed as reduction in inflammation at 50 mg/kg, ip for 4 weeks by F4/80 staining analysis. It counts as functional, organism-based. An outline of the steps: as §1

As usually defined, the Kd is a measure of binding affinity in units of concentration.

SMILES strings stand for the structures. Active and inactive are the calls of the source. The calls are words filed in the database; no cut-off is given here.

With `Cc1sc2c(c1C)C(c1ccc(Cl)cc1)=N[C@@H](CC(=O)OC(C)(C)C)c1nnc(C)n1-2`, the outcome in assay [1], in [2], in [3], in assay [4], in assay [5] and in assay [6] was Active. Further, the result in assay [7], in [8], in assay [9], in [10], in [11] and in assay [12] was Active. Besides, the outcome in [13], in assay [14], in assay [16], in assay [17] and in assay [18] was Active. In assay [15], the Kd is roughly 128 nM.
